From PubChem
Rows were chosen to be rich in hits. Some 4.4% of all compounds tested hit in one or more screens of this group.
HTR2A ag: activates the mouse 5-HT2A serotonin receptor; P35363; CHO-K1 mHTR2A beta-arrestin complementation, luminescence; percent of 30 µM serotonin response; activation, % at 7.6 µM; hit rate 0.66% among 360,000; AID 624169;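 active means activation above a run cutoff, the mean activation of all tested compounds plus 3 SD, cut at about 14% in these data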;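 further: 0% = plate median of compound wells and 100% = 30 µM serotonin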
AI-2 QS mod: modulates the Vibrio harveyi AI-2 quorum sensing system; hit rate 0.4% among 300,000; Vibrio harveyi JMH597 AI-2 luminescence/OD600 ratio, 9 h; active compounds read low; strain lacks LuxN and CqsS sensors; 0 = neutral-control median; activity change, % at 7.5 µM; in the data active means activity change below about -75%, passing the limit was not always enough; inconclusive means no clear call, values can overlap the other calls;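 further: luminescence divided by OD600 gain over 9 h not by final OD600 alone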
MsrA inhibitor: inhibits bovine methionine sulfoxide reductase A; purified bovine MsrA, absorbance read-out; inhibition, % at 15.5 µM; hit rate 0.75% among 360,000; in the data active means inhibition above about 4.5%;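 further: 0% = vehicle wells with enzyme and 100% = reference inhibitor wells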
AHR activator: activators of human aryl hydrocarbon receptor. hit rate 2.5% among 320,000. AHR-responsive luciferase reporter cells, luminescence. P35869. activation, % at 5 µM; in the data active means activation above about 47%;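 further: 0% = vehicle wells and 100% = reference agonist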
Target sequence (P35869 whole entry, looked up): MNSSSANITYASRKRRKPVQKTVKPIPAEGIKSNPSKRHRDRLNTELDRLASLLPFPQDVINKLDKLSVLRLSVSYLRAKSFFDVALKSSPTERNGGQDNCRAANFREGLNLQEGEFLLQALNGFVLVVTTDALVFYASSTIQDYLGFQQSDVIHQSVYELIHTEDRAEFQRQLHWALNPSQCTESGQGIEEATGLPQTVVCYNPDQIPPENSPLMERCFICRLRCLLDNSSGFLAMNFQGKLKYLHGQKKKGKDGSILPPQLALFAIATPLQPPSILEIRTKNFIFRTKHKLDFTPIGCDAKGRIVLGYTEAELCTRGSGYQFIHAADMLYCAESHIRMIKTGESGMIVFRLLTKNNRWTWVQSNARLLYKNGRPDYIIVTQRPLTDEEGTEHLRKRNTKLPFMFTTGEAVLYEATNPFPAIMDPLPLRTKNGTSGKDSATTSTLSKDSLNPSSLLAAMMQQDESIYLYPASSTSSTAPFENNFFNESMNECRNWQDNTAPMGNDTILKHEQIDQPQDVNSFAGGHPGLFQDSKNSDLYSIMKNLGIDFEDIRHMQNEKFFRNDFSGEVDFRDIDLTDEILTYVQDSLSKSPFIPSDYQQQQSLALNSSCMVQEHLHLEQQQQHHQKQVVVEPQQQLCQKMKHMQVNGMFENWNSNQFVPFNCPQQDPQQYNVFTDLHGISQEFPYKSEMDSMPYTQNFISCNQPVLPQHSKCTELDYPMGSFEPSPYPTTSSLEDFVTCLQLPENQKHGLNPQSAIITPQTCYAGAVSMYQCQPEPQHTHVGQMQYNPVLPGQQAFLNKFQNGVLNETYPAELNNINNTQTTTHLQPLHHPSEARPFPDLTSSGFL
Tb MetRS inh: blocks T. brucei methionyl-tRNA synthetase activity; inhibition, % at 11.9 µM; hit rate 0.4% among 360,000; purified T. brucei MetRS, ATP depletion, Kinase-Glo luminescence; AID 624268;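 active means inhibition above a per-plate cutoff of the control wells' mean inhibition plus 3 SD, cut at about 5.5% in these data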;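 further: 0% = DMSO wells median and 100% = median of wells with control inhibitor compound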
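Test system – parasite MetRS enzyme · Reagent – substrates ATP, L-methionine and bulk Escherichia coli tRNA · Doses – 11.9 µM compound single dose, 0.9% DMSO · Times – 15 min enzyme-compound preincubation, 2 h reaction, 10 min detection, 25 °C · Signal – Kinase-Glo luminescence, ATP depletion format · Controls – DMSO-only wells as low control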
MsrA act: bovine methionine sulfoxide reductase A activation; hit rate 0.3% among 360,000; purified bovine MsrA, absorbance read-out; activation, % at 10.6 µM; AID 602163; in the data active means activation above about 7.5%;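 further: 0% = vehicle and 100% = reference activator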
* marks the source's active call; other numbers are inactive results; ? = inconclusive; . = not tested or not shown.

SMILES | HTR2A ag | AI-2 QS mod | MsrA inhibitor | AHR activator | Tb MetRS inh | MsrA act
O=C1Nc2ccccc2O/C1=C\c1ccccc1 | 12.5 | 10.9 | 1.0 | 60.7* | 2.6 | -2.6
COc1cccc(-c2cc(C(F)(F)F)c3c(N)c(C#N)sc3n2)c1 | . | 2.1 | . | 55.4* | . | .
Cn1c(=O)c2c(nc(Oc3ccccc3Cl)n2C)n(C)c1=O | 3.4 | 36.3 | 0.0 | . | -0.8 | 0.5
Cc1cc(Nc2ccccc2F)n2nc(C)nc2n1 | 0.3 | 23.4 | 0.4 | 3.0 | 2.2 | -12.0
Cc1cc(NC(=O)c2cccc(Cl)c2)n[nH]1 | 6.7 | -2.8 | 1.4 | 70.7* | 0.0 | -0.5
CC(C)OC(=O)N(C)C[C@H]1OCc2cn(nn2)CCCC(=O)N([C@@H](C)CO)C[C@@H]1C | . | . | -0.4 | . | . | .
Cc1ccc(NC(=O)C(OC(=O)c2cnc(C)cn2)c2ccccc2)c([N+](=O)[O-])c1 (stereo not drawn) | 6.6 | -4.9 | 1.9 | -2.4 | 0.5 | -0.7
O=C(N[C@H](C(=O)N1CCC[C@H]1C(=O)NCc1ccccc1)c1ccccc1)c1ccc(Cl)c(Cl)c1 | . | . | -0.1 | . | . | .
Cc1nnc2n(c1=O)N=C(c1ccc(Cl)cc1)CS2 | -1.0 | 14.7 | 2.2 | 79.0* | -0.8 | -8.3
CC(C)C[C@H]1COc2c(Cl)cccc2S(=O)(=O)N1 | . | . | -0.7 | . | . | .
O=C(CCC(=O)c1ccc(F)cc1)Nc1cc(Cl)cc(Cl)c1 | 0.2 | -79.1* | 0.3 | 8.2 | -1.5 | -5.1
CCCCn1c(NC(=S)Nc2ccccc2)nc2ccccc21 | -0.6 | -1.5 | 1.9 | 66.1* | -0.3 | -10.5
CN(C)c1ccc(/C=C2/NC(=O)NC2=O)cc1 | 2.3 | 12.5 | 3.5 | 108.3* | -0.6 | -5.3
COC(=O)CN1C(=O)COc2ccc(S(=O)(=O)NCc3ccccc3)cc21 | 0.4 | 21.3 | -0.9 | 1.9 | 0.6 | -1.6
Cn1cccc1CNC(=O)Nc1ccc(Cl)cc1 | 0.6 | ? | -0.1 | 74.9* | 0.6 | -4.8
Cc1cc(C)cc(Nc2cc(C)nc3nc(C)nn23)c1 | 0.1 | 17.5 | 0.2 | 51.1* | -1.5 | -0.2
Cc1ccc(NC(=O)COC(=O)CCc2ccccc2)cc1S(=O)(=O)N1CCOCC1 | -0.1 | . | 1.1 | 0.9 | -0.3 | -5.8
O=C(COC(=O)Cc1ccc(F)cc1)NC1CCCC1 | 21.1* | 22.3 | 0.1 | -0.8 | -0.4 | -4.4
O=C(CN1CCN(C(=O)c2ccccc2F)CC1)Nc1ccc(Br)cc1 | -5.1 | 38.3 | -0.3 | 55.7* | -0.4 | 2.3
COc1cc(NC(=O)CSCc2cnn(-c3ccccc3)c2-n2cccc2)cc(OC)c1 | 1.9 | 5.0 | 0.1 | 6.3 | -0.2 | 1.0
O=[N+]([O-])c1c(Nc2ccc(O)cc2)cc(Cl)c2nonc12 | -11.3 | -174.4* | 3.9 | 1.0 | 0.7 | -3.0
Cc1c(-c2ccccc2)nc(-c2ccccc2)[nH]c1=O | -2.7 | 13.7 | -0.5 | 23.9 | -0.3 | 4.2
Cc1ccc(/C=N/Nc2nc(Cl)c(Cl)cc2Cl)s1 | -4.5 | 2.9 | 2.4 | 54.2* | -2.1 | -6.3
O=C(NCc1ccncc1)Nc1ccc(Cl)cc1Cl | -3.2 | 32.7 | 0.2 | 48.5* | 0.0 | -0.8
Cc1ccccc1C(=O)N(C)[C@H]1C[C@H]2c3[nH]c4c(-c5ccc6c(c5)OCO6)cccc4c3CCN2C(=O)[C@H]1[C@H](C)O | . | . | -1.0 | . | . | .
SMILES | HTR2A ag | AI-2 QS mod | MsrA inhibitor | AHR activator | Tb MetRS inh | MsrA act
O=C(Nc1cccc2ncccc12)c1ccc([N+](=O)[O-])o1 | 3.9 | -108.6* | 0.8 | -0.4 | -0.1 | -0.6
N#Cc1ccc(C(=O)N2CCCCC2c2cc(C(=O)NCc3ccccc3)no2)cc1 (stereo not drawn) | -6.2 | . | 0.1 | . | 0.2 | 0.2
CC(NC(=O)c1ccccc1OC(F)F)c1ccc(-n2ccnc2)cc1 (stereo not drawn) | -1.7 | 34.4 | 0.0 | 71.1* | -0.1 | -2.0
O=C(Nc1cccc2ncccc12)c1ccc(-c2ccc(Br)cc2)o1 | -1.5 | 11.4 | -0.1 | 52.7* | 0.7 | -0.7
CC(=O)c1c(OC(=O)c2ccc(C)cc2)c2ccccc2n1C | -2.2 | 18.8 | 0.4 | 5.0 | -1.5 | -6.7
COc1ccc(NC(=O)Nc2ccc(O)c3ccccc23)cc1 | . | 13.1 | 0.0 | 75.2* | . | .
COC(=O)C1=C(C)N(Cc2ccc(Br)cc2)C(=S)NC1c1ccc(OC)cc1 (stereo not drawn) | . | . | 0.4 | . | . | .
Cc1cccc(NC(=S)c2nc3ccccc3s2)c1 | 2.7 | 3.7 | 1.7 | 76.0* | -1.0 | -2.2
CCc1cc(=O)oc2cc(C)cc(OCC(=O)NCc3cccnc3)c12 | 1.4 | 24.8 | -0.3 | 48.8* | -0.7 | -1.7
